ChEMBL document CHEMBL4257483, “Design, synthesis and bioactivities of phenithionate analogues or derivatives for anti-schistosomiasis” (Medchemcomm, 2018)
≈ marks a conversion by molar mass, not a printed value. Values belong to the molecule of their own block, whether it stands above or below them. Calls of active or inactive are those of the source. The rule behind the calls is not given here.

Experiments:
Schistosoma japonicum [1] = assay: Antischistosomal activity against Schistosoma japonicum larva derived from infected mouse assessed as reduction in larva viability after 72 hrs; type: functional, organism-based
Method in brief: (§1)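 Worms perfused with cold heparinised HBSS from mice infected percutaneously with S. japonicum cercariae: larvae at 15 days post-infection (260–280 cercariae), adults at 35 days (120–140 cercariae). Five male and female worms per well in 10% calf serum RPMI 1640 with penicillin, streptomycin and amphotericin B. Preincubated 4 h at 37 °C, 5% CO2, then compounds added and viability recorded over 72 h. IC50 taken at 50% survival. DMSO blank.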

[2] = Lipid/water partition coefficient, log P of the compound; type: physicochemical
Schistosoma japonicum [3] = assay: Antischistosomal activity against Schistosoma japonicum imago derived from infected mouse assessed as reduction in imago viability after 72 hrs; type: functional, organism-based; method in brief: as §1
[4] = Dissociation constant, pKa of the compound; type: physicochemical
Schistosoma mansoni = assay: Antischistosomal activity against Schistosoma mansoni imago derived from infected mouse at 20 ug/ml after 72 hrs; type: functional, organism-based
Schistosoma japonicum [5] = assay: Antischistosomal activity against Schistosoma japonicum infected in mouse at 25 mg/kg/day, po treated for 5 days measured after day 1 post last dose by ELISA; type: functional, organism-based
Method in brief: (§2)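 Male mice (20–22 g) infected via abdominal skin with 120–140 S. japonicum cercariae. From day 35 post-infection, dosed orally once daily for 5 days. Venous blood then clotted and centrifuged 15 min at 3500 rpm. Serum tested by triple dot ELISA and scored by spot colour: brown +++, yellow ++, slight yellow +, colourless –. DMSO blank.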

Schistosoma japonicum [6] = assay: Antischistosomal activity against Schistosoma japonicum infected in mouse at 50 mg/kg/day, po treated for 5 days measured after day 7 post last dose by ELISA; type: functional, organism-based; method in brief: as §2
Schistosoma japonicum [7] = assay: Antischistosomal activity against Schistosoma japonicum infected in mouse at 50 mg/kg/day, po treated for 5 days measured after day 6 post last dose by ELISA; type: functional, organism-based; method in brief: as §2
Schistosoma japonicum [8] = assay: Antischistosomal activity against Schistosoma japonicum infected in mouse at 25 mg/kg/day, po treated for 5 days measured after day 4 post last dose by ELISA; type: functional, organism-based; method in brief: as §2
Schistosoma japonicum [9] = assay: Antischistosomal activity against Schistosoma japonicum infected in mouse at 25 mg/kg/day, po treated for 5 days measured after day 3 post last dose by ELISA; type: functional, organism-based; method in brief: as §2
Schistosoma haematobium = assay: Antischistosomal activity against Schistosoma haematobium imago derived from infected mouse at 20 ug/ml after 72 hrs; type: functional, organism-based
Schistosoma japonicum [10] = assay: Antischistosomal activity against Schistosoma japonicum infected in mouse at 25 mg/kg/day, po treated for 5 days measured after day 7 post last dose by ELISA; type: functional, organism-based; method in brief: as §2
Schistosoma japonicum [11] = assay: Antischistosomal activity against Schistosoma japonicum infected in mouse at 25 mg/kg/day, po treated for 5 days measured after day 2 post last dose by ELISA; type: functional, organism-based; method in brief: as §2
Schistosoma japonicum [12] = assay: Antischistosomal activity against Schistosoma japonicum infected in mouse at 50 mg/kg/day, po treated for 5 days measured after day 5 post last dose by ELISA; type: functional, organism-based; method in brief: as §2
Schistosoma japonicum [13] = assay: Antischistosomal activity against Schistosoma japonicum infected in mouse at 50 mg/kg/day, po treated for 5 days measured after day 4 post last dose by ELISA; type: functional, organism-based; method in brief: as §2
Schistosoma japonicum [14] = assay: Antischistosomal activity against Schistosoma japonicum infected in mouse at 50 mg/kg/day, po treated for 5 days measured after day 1 post last dose by ELISA; type: functional, organism-based; method in brief: as §2
[15] = Acute toxicity in po dosed mouse infected with Schistosoma japonicum treated for 5 days; type: organism-based; details: in vivo
Schistosoma japonicum [16] = assay: Antischistosomal activity against Schistosoma japonicum infected in mouse at 50 mg/kg/day, po treated for 5 days measured after day 9 post last dose by ELISA; type: functional, organism-based; method in brief: as §2
Schistosoma japonicum [17] = assay: Antischistosomal activity against Schistosoma japonicum infected in mouse at 25 mg/kg/day, po treated for 5 days measured after day 9 post last dose by ELISA; type: functional, organism-based; method in brief: as §2
Schistosoma japonicum [18] = assay: Antischistosomal activity against Schistosoma japonicum infected in mouse at 50 mg/kg/day, po treated for 5 days measured after day 3 post last dose by ELISA; type: functional, organism-based; method in brief: as §2
Schistosoma japonicum [19] = assay: Antischistosomal activity against Schistosoma japonicum infected in mouse at 25 mg/kg/day, po treated for 5 days measured after day 8 post last dose by ELISA; type: functional, organism-based; method in brief: as §2
Schistosoma japonicum [20] = assay: Antischistosomal activity against Schistosoma japonicum infected in mouse at 25 mg/kg/day, po treated for 5 days measured after day 6 post last dose by ELISA; type: functional, organism-based; method in brief: as §2
Schistosoma japonicum [21] = assay: Antischistosomal activity against Schistosoma japonicum infected in mouse at 50 mg/kg/day, po treated for 5 days measured after day 8 post last dose by ELISA; type: functional, organism-based; method in brief: as §2
Schistosoma japonicum [22] = assay: Antischistosomal activity against Schistosoma japonicum infected in mouse at 25 mg/kg/day, po treated for 5 days measured after day 5 post last dose by ELISA; type: functional, organism-based; method in brief: as §2
Schistosoma japonicum [23] = assay: Antischistosomal activity against Schistosoma japonicum infected in mouse at 50 mg/kg/day, po treated for 5 days measured after day 2 post last dose by ELISA; type: functional, organism-based; method in brief: as §2
Schistosoma japonicum [24] = assay: Antischistosomal activity against Schistosoma japonicum imago derived from infected mouse at 20 ug/ml after 72 hrs; type: functional, organism-based; method in brief: as §1

logP [2]: 7.43
IC50 (Schistosoma japonicum [3]): 37.3 µg/mL (≈ 79.2 µM)
pKa [4]: 9.22
SMILES: Oc1ccc(OC(=S)Nc2ccc(Sc3ccc(C(Cl)(Cl)Cl)cc3)cc2)cc1
IC50 (Schistosoma japonicum [1]): 21.1 µg/mL (≈ 44.8 µM)

logP [2]: 4.81
IC50 (Schistosoma japonicum [3]): 14.1 µg/mL (≈ 33.3 µM)
pKa [4]: 9.04
SMILES: CC(=O)Nc1ccc(OC(=S)Nc2ccc(Oc3ccc([N+](=O)[O-])cc3)cc2)cc1
IC50 (Schistosoma japonicum [1]): 8.24 µg/mL (≈ 19.5 µM)

logP [2]: 6.66
IC50 (Schistosoma japonicum [3]): 31.9 µg/mL (≈ 75.6 µM)
pKa [4]: 9.22
SMILES: Oc1ccc(OC(=S)Nc2ccc(Sc3ccc(C(F)(F)F)cc3)cc2)cc1
IC50 (Schistosoma japonicum [1]): 16.6 µg/mL (≈ 39.3 µM)

SMILES: Oc1ccc(OC(=S)Nc2ccc(Oc3ccc(C(F)(F)F)cc3)cc2)cc1
Activity (Schistosoma mansoni): inactive
Activity (Schistosoma japonicum [5]): Active
Activity (Schistosoma japonicum [6]): inactive
Activity (Schistosoma japonicum [7]): inactive
Activity (Schistosoma japonicum [8]): Active
Activity (Schistosoma japonicum [9]): Active
Activity (Schistosoma haematobium): inactive
IC50 (Schistosoma japonicum [1]): 5.21 µg/mL (≈ 12.9 µM)
Activity (Schistosoma japonicum [10]): inactive
Activity (Schistosoma japonicum [11]): Active
logP [2]: 6.11
Activity (Schistosoma japonicum [12]): inactive
Activity (Schistosoma japonicum [13]): inactive
Activity (Schistosoma japonicum [14]): Active
LD50 at 120 h [15]: > 500 mg/kg
Activity (Schistosoma japonicum [16]): inactive
Activity (Schistosoma japonicum [17]): inactive
Activity (Schistosoma japonicum [18]): Active
Activity (Schistosoma japonicum [19]): inactive
IC50 (Schistosoma japonicum [3]): 6.35 µg/mL (≈ 15.7 µM)
Activity (Schistosoma japonicum [20]): inactive
Activity (Schistosoma japonicum [21]): inactive
Activity (Schistosoma japonicum [22]): Active
Activity (Schistosoma japonicum [23]): Active
Activity (Schistosoma japonicum [24]): Active
pKa [4]: 9.23

logP [2]: 6.71
IC50 (Schistosoma japonicum [3]): 40.4 µg/mL (≈ 78.9 µM)
pKa [4]: 9.01
SMILES: CC(=O)Nc1ccc(OC(=S)Nc2ccc(Sc3ccc(C(Cl)(Cl)Cl)cc3)cc2)cc1
IC50 (Schistosoma japonicum [1]): 23.5 µg/mL (≈ 46 µM)

logP [2]: 4.32
IC50 (Schistosoma japonicum [3]): 15.2 µg/mL (≈ 36 µM)
pKa [4]: 9.04
SMILES: CC(=O)Nc1ccc(OC(=S)Nc2ccc(Nc3ccc([N+](=O)[O-])cc3)cc2)cc1
IC50 (Schistosoma japonicum [1]): 8.22 µg/mL (≈ 19.5 µM)

logP [2]: 5.06
IC50 (Schistosoma japonicum [3]): 31.2 µg/mL (≈ 71 µM)
pKa [4]: 8.99
SMILES: CC(=O)Nc1ccc(OC(=S)Nc2ccc(Sc3ccc([N+](=O)[O-])cc3)cc2)cc1
IC50 (Schistosoma japonicum [1]): 16.7 µg/mL (≈ 37.9 µM)

SMILES: Oc1ccc(OC(=S)Nc2ccc(Oc3ccc(C(Cl)(Cl)Cl)cc3)cc2)cc1
Activity (Schistosoma mansoni): inactive
Activity (Schistosoma japonicum [5]): Active
Activity (Schistosoma japonicum [6]): Active
Activity (Schistosoma japonicum [7]): Active
Activity (Schistosoma japonicum [8]): Active
Activity (Schistosoma japonicum [9]): Active
Activity (Schistosoma haematobium): inactive
IC50 (Schistosoma japonicum [1]): 7.98 µg/mL (≈ 17.5 µM)
Activity (Schistosoma japonicum [10]): inactive
Activity (Schistosoma japonicum [11]): Active
logP [2]: 6.84
Activity (Schistosoma japonicum [13]): Active
Activity (Schistosoma japonicum [14]): Active
LD50 at 120 h [15]: > 500 mg/kg
Activity (Schistosoma japonicum [16]): Active
Activity (Schistosoma japonicum [17]): inactive
Activity (Schistosoma japonicum [18]): Active
Activity (Schistosoma japonicum [19]): inactive
IC50 (Schistosoma japonicum [3]): 13.5 µg/mL (≈ 29.8 µM)
Activity (Schistosoma japonicum [20]): Active
Activity (Schistosoma japonicum [21]): Active
Activity (Schistosoma japonicum [22]): Active
Activity (Schistosoma japonicum [23]): Active
Activity (Schistosoma japonicum [24]): Active
pKa [4]: 9.24

SMILES: O=C(C1CCCCC1)N1CC(=O)N2CCc3ccccc3C2C1 (stereo unspecified) [PRAZIQUANTEL]
Activity (Schistosoma japonicum [5]): Active
Activity (Schistosoma japonicum [6]): inactive
Activity (Schistosoma japonicum [7]): Active
Activity (Schistosoma japonicum [8]): Active
Activity (Schistosoma japonicum [9]): Active
IC50 (Schistosoma japonicum [1]): 6.33 µg/mL (≈ 20.3 µM)
Activity (Schistosoma japonicum [10]): inactive
Activity (Schistosoma japonicum [11]): Active
Activity (Schistosoma japonicum [12]): Active
Activity (Schistosoma japonicum [13]): Active
Activity (Schistosoma japonicum [14]): Active
LD50 at 120 h [15]: > 500 mg/kg
Activity (Schistosoma japonicum [16]): inactive
Activity (Schistosoma japonicum [17]): inactive
Activity (Schistosoma japonicum [18]): Active
Activity (Schistosoma japonicum [19]): inactive
IC50 (Schistosoma japonicum [3]): 7.98 µg/mL (≈ 25.5 µM)
Activity (Schistosoma japonicum [20]): Active
Activity (Schistosoma japonicum [21]): inactive
Activity (Schistosoma japonicum [22]): Active
Activity (Schistosoma japonicum [23]): Active
